What was measured:
MT4 [1] = experiment: Selectivity index measured as the ratio of CC50 / EC50.; assay type: functional
Method in brief: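 Selectivity index: CC50 in mock-infected MT-4 cells divided by EC50 against HIV-1 IIIB cytopathicity in MT-4 cells, both from MTT read-out after 4-day culture.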

[2] = biological target: Human immunodeficiency virus type 1 reverse transcriptase (Human immunodeficiency virus 1, UniProt Q72547); experiment: Concentration required to inhibit the HIV-1 reverse transcriptase activity by 50%.
Method in brief: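 Purified recombinant HIV-1 RT, RNA-dependent polymerase activity. Substrate: [³H]dGTP, […] (1 Ci/mmol). Reaction 30 min at 37 °C, then acid-insoluble radioactivity counted on glass-fibre filters.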

MT4 [3] = experiment: Cytotoxicity against mock-infected MT-4 cells.; assay type: functional; details: Homo sapiens
Method in brief: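 Mock-infected MT-4 cells (1×10^4/well) incubated 4 days at 37 °C alongside the antiviral assay with serial compound dilutions (from 200 mM DMSO stock); viability read by MTT; CC50 is the dose lowering viability of mock-infected cells by 50%; means of at least two separate experiments.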

MT4 [4] = experiment: Concentration required to achieve 50% protection of MT-4 cells from HIV-1-induced cytopathogenicity.; assay type: functional, cell-based; details: Homo sapiens
Method in brief: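 MT-4 cells (1×10^4/well) exposed to test compound dilutions (DMSO stock 200 mM, diluted in medium), then infected with HIV-1 IIIB at 100 CCID50/well; 4-day incubation at 37 °C; viable cells counted by MTT; EC50 is the dose giving 50% protection from virus-induced cytopathicity; means of at least two separate experiments.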

Row | Compound | Selectivity index (MT4 [1]) [SI] | IC50 [2] [nM] | CC50 (MT4 [3]) [nM] | EC50 (MT4 [4]) [nM]
1 | CCC(C)Sc1nc(O)c(C)c(Cc2ccccc2)n1 (centres undefined) | 140 | 500 | – | –
2 | CCC(C)Sc1nc(O)cc(Cc2ccccc2)n1 (centres undefined) | 125 | 1000 | – | –
3 | Cc1c(O)nc(SC2CCCC2)nc1Cc1ccccc1 | >333 | 500 | > 200000 | –
4 | Oc1cc(Cc2ccccc2)nc(SC2CCCC2)n1 | 86 | 1600 | – | –
5 | CCC(C)Sc1nc(O)cc(Cc2c(Cl)cccc2Cl)n1 (centres undefined) | >1428 | 100 | > 200000 | 140
6 | Oc1cc(Cc2c(Cl)cccc2Cl)nc(SC2CCCC2)n1 | >500 | 400 | > 200000 | 400
7 | CCC(C)Sc1nc(O)cc(Cc2ccccc2F)n1 (centres undefined) | 769 | 300 | 200000 | 260
8 | CCC(C)Sc1nc(O)c(C)c(Cc2ccccc2Cl)n1 (centres undefined) | >741 | 400 | > 200000 | 270
9 | CCCCSc1nc(O)cc(Cc2c(Cl)cccc2Cl)n1 | >454 | 500 | > 200000 | 440
10 | CSc1nc(O)cc(Cc2c(Cl)cccc2Cl)n1 | >62 | 3000 | > 200000 | 3200
11 | CSc1nc(O)c(C)c(Cc2c(Cl)cccc2Cl)n1 | 5.2 | – | > 200000 | 38000
12 | Oc1cc(Cc2c(F)cccc2F)nc(SC2CCCCC2)n1 | >2500 | 90 | > 200000 | 80
13 | Cc1c(O)nc(SC2CCCCC2)nc1Cc1c(F)cccc1F | >2222 | 70 | > 200000 | 90
14 | CC(C)CSc1nc(O)cc(Cc2c(Cl)cccc2Cl)n1 | >444 | 600 | > 200000 | 450
15 | CCCCSc1nc(O)c(C)c(Cc2c(Cl)cccc2Cl)n1 | >171 | 1150 | > 200000 | 1100
16 | Cc1c(O)nc(SCC(C)C)nc1Cc1c(F)cccc1F | 1640 | 90 | 164000 | 100
17 | CSc1nc(O)c(C)c(Cc2c(F)cccc2F)n1 | 1053 | 200 | 200000 | 190
18 | CCC(C)Sc1nc(O)cc(Cc2cccc([N+](=O)[O-])c2)n1 (centres undefined) | 392 | 300 | 157000 | 400
19 | CCC(C)Sc1nc(O)cc(Cc2ccccc2Cl)n1 (centres undefined) | 200 | 1600 | 200000 | 1000
20 | Cc1c(O)nc(SC2CCCC2)nc1Cc1c(Cl)cccc1Cl | >111 | 1700 | > 200000 | 1800
21 | CCC(C)Sc1nc(O)c(C)c(Cc2c(Cl)cccc2Cl)n1 (centres undefined) | >4000 | 60 | > 200000 | 50
22 | CSc1nc(O)cc(Cc2c(F)cccc2F)n1 | >247 | 800 | > 200000 | 810
23 | CCC(C)Sc1nc(O)c(C)c(Cc2cccc(F)c2)n1 (centres undefined) | >166 | 1500 | > 200000 | 1200

Row | Compound | Selectivity index (MT4 [1]) [SI] | IC50 [2] [nM] | CC50 (MT4 [3]) [nM] | EC50 (MT4 [4]) [nM]
24 | CCCCSc1nc(O)c(C)c(Cc2c(F)cccc2F)n1 | >2500 | 90 | > 200000 | 80
25 | Cc1c(Cc2c(F)cccc2F)nc(SC2CCCC2)[nH]c1=O | >2500 | 80 | > 200000 | 80
26 | O=c1cc(Cc2c(F)cccc2F)nc(SC2CCCC2)[nH]1 | >2500 | 80 | > 200000 | 80
27 | CCC(C)Sc1nc(O)c(C)c(Cc2ccc(F)cc2)n1 (centres undefined) | 9.5 | 13000 | 105000 | 11000
28 | CCC(C)Sc1nc(O)c(C)c(Cc2ccc([N+](=O)[O-])cc2)n1 (centres undefined) | >100 | 1800 | > 200000 | 2000
29 | CCC(C)Sc1nc(O)cc(Cc2ccc(Cl)cc2)n1 (centres undefined) | 24 | 4800 | 120000 | 5000
30 | CCCCSc1nc(O)cc(Cc2c(F)cccc2F)n1 | 900 | 200 | 162000 | 180
31 | Cc1c(O)nc(SC(C)C)nc1Cc1c(Cl)cccc1Cl | >154 | 1150 | > 200000 | 1300
32 | CCC(C)Sc1nc(O)c(C)c(Cc2cccc(Cl)c2)n1 (centres undefined) | >208 | 900 | > 200000 | 960
33 | CCC(C)Sc1nc(O)cc(Cc2cccc(F)c2)n1 (centres undefined) | >286 | 600 | > 200000 | 700
34 | Cc1c(O)nc(SC2CCCCC2)nc1Cc1c(Cl)cccc1Cl | >9 | 4900 | > 200000 | 22000
35 | CCC(C)Sc1nc(O)c(C)c(Cc2ccc(Cl)cc2)n1 (centres undefined) | >20 | 8500 | > 200000 | 9500
36 | CCC(C)Sc1nc(O)cc(Cc2ccccc2[N+](=O)[O-])n1 (centres undefined) | >800 | 300 | > 200000 | 250
37 | Oc1cc(Cc2c(Cl)cccc2Cl)nc(SC2CCCCC2)n1 | >333 | 400 | > 200000 | 600
38 | CCC(C)Sc1nc(O)c(C)c(Cc2cccc([N+](=O)[O-])c2)n1 (centres undefined) | >571 | 400 | > 200000 | 350
39 | Cc1c(O)nc(SCC(C)C)nc1Cc1c(Cl)cccc1Cl | >166 | 1100 | > 200000 | 1200
40 | CCC(C)Sc1nc(O)cc(Cc2ccc(F)cc2)n1 (centres undefined) | 23 | 7400 | > 200000 | 8700
41 | CCC(C)Sc1nc(O)cc(Cc2cccc(Cl)c2)n1 (centres undefined) | 58 | 1900 | 116000 | 2000
42 | Cc1c(Cc2c(F)cccc2F)nc(SC(C)C)[nH]c1=O | >4000 | 50 | > 200000 | 50
43 | CCC(C)Sc1nc(O)c(C)c(Cc2c(F)cccc2F)n1 (centres undefined) | >4000 | 50 | > 200000 | 50
44 | CCC(C)Sc1nc(O)cc(Cc2c(F)cccc2F)n1 (centres undefined) | >5000 | 50 | > 200000 | 40
45 | Cc1ccnc2c1NC(=O)c1cccnc1N2C1CC1 [NEVIRAPINE] | – | – | > 200000 | –
